Measurements published in ChEMBL document CHEMBL1154874, “6-Substituted 2-(N-trifluoroacetylamino)imidazopyridines induce cell cycle arrest and apoptosis in SK-LU-1 human cancer cell line” (Eur J Med Chem, 2010).
Active and inactive are the calls of the source. The calls are words filed in the database; no cut-off is given here.

Experiments:
[1] = test system: MCF7; experiment: Cell cycle arrest in human MCF7 cells assessed as accumulation at G0/G1 phase at 2 times IC50 concentration after 24 hrs using propidium iodide staining by flow cytometry relative to control; type: functional
Summary of the method: (§1)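 Log-phase cells seeded in RPMI-1640 + 10% FBS at 1×10⁶ per 10 cm dish, attached 24 h at 37 °C, then exposed to compound (DMSO solvent control) for 24 h. Harvested with PBS-EDTA, washed, fixed in ice-cold 70% ethanol at −20 °C for 24–48 h, stained with propidium iodide and analysed by FACScan flow cytometry. Three independent experiments, mean ± SD; P < 0.05 versus DMSO.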

[2] = test system: SK-LU-1; experiment: Cell cycle arrest in human SK-LU-1 cells assessed as accumulation at S phase at 2 times IC50 concentration after 24 hrs using propidium iodide staining by flow cytometry relative to control; type: functional; summary of the method: as §1
[3] = test system: SK-LU-1; experiment: Cytotoxicity against human SK-LU-1 cells assessed as cell growth inhibition at 50 uM after 48 hrs by SRB assay; type: functional; conditions: SK-LU-1, 48 h, read-out: GI
Summary of the method: (§2)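 Cells in RPMI-1640/10% FBS/2 mM L-glutamine at 37 °C, 5% CO₂, seeded at 5000 cells/well and treated 24 h later for 48 h. Growth read by SRB (TCA fixation, 0.4% SRB, Tris solubilization, OD 515 nm).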

[4] = test system: SK-LU-1; experiment: Cell cycle arrest in human SK-LU-1 cells assessed as accumulation at G2/M phase at 2 times IC50 concentration after 24 hrs using propidium iodide staining by flow cytometry relative to control; type: functional; summary of the method: as §1
[5] = test system: HCT-15; experiment: Cytotoxicity against human HCT15 cells assessed as cell growth inhibition at 50 uM after 48 hrs by SRB assay; type: functional; conditions: for inhibition of growth at 50 µM: HCT-15, 48 h, read-out: GI; summary of the method: as §2
[6] = test system: MCF7; experiment: Cell cycle arrest in human MCF7 cells assessed as accumulation at G2/M phase at 2 times IC50 concentration after 24 hrs using propidium iodide staining by flow cytometry relative to control; type: functional; summary of the method: as §1
[7] = test system: MCF7; experiment: Cell cycle arrest in human MCF7 cells assessed as accumulation at S phase at 2 times IC50 concentration after 24 hrs using propidium iodide staining by flow cytometry relative to control; type: functional; summary of the method: as §1
[8] = test system: MCF7; experiment: Cytotoxicity against human MCF7 cells assessed as cell growth inhibition at 50 uM after 48 hrs by SRB assay; type: functional; conditions: MCF7, 48 h, read-out: GI; summary of the method: as §2
[9] = test system: K562; experiment: Cytotoxicity against human K562 cells assessed as cell growth inhibition at 50 uM after 48 hrs by SRB assay; type: functional; conditions: K562, 48 h, read-out: GI; summary of the method: as §2
[10] = test system: U-251; experiment: Cytotoxicity against human U251 cells assessed as cell growth inhibition at 50 uM after 48 hrs by SRB assay; type: functional; conditions: U-251, 48 h, read-out: GI; summary of the method: as §2
[11] = test system: PC-3; experiment: Cytotoxicity against human PC3 cells assessed as cell growth inhibition at 50 uM after 48 hrs by SRB assay; type: functional; conditions: PC-3, 48 h, read-out: GI; summary of the method: as §2
[12] = test system: SK-LU-1; experiment: Induction of apoptosis in human SK-LU-1 cells assessed as appearance of phosphatidylserine residues at 2 times IC50 concentration after 48 hrs by flow cytometry; type: functional
Summary of the method: (§3)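 SK-LU-1 cells treated 48 h with compounds at 2×IC50 or with DMSO as control. Labelled with FITC-annexin V and propidium iodide in binding buffer and analysed on a FACScan flow cytometer. Annexin V-only cells were scored as early apoptotic and annexin V/PI double-stained cells as late apoptotic. Values are means of three independent experiments.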

[13] = test system: SK-LU-1; experiment: Cell cycle arrest in human SK-LU-1 cells assessed as accumulation at G0/G1 phase at 2 times IC50 concentration after 24 hrs using propidium iodide staining by flow cytometry relative to control; type: functional; summary of the method: as §1
[14] = test system: K562; experiment: Cytotoxicity against human K562 cells after 48 hrs by SRB assay; type: functional, cell-based; conditions: K562, 48 h
Summary of the method: (§4)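 Compounds dissolved in DMSO. Cells grown in RPMI-1640 with 10% FBS and 2 mM L-glutamine at 37 °C under 5% CO₂. Seeded from 70% confluent flasks at 5000 cells/well, treated 24 h after seeding for 48 h. Fixed in situ with cold 50% TCA for 1 h at 4 °C, stained with 0.4% SRB, dye solubilized in 10 mM unbuffered Tris base, OD read at 515 nm.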

[15] = test system: U-251; experiment: Cytotoxicity against human U251 cells after 48 hrs by SRB assay; type: functional, cell-based; conditions: U-251, 48 h; summary of the method: as §4
[16] = test system: HCT-15; experiment: Cytotoxicity against human HCT15 cells after 48 hrs by SRB assay; type: functional, cell-based; conditions: HCT-15, 48 h; summary of the method: as §4
[17] = test system: SK-LU-1; experiment: Cytotoxicity against human SK-LU-1 cells after 48 hrs by SRB assay; type: functional, cell-based; conditions: SK-LU-1, 48 h; summary of the method: as §4
[18] = test system: SK-LU-1; experiment: Induction of apoptosis in human SK-LU-1 cells assessed as late apoptotic cells at 2 times IC50 concentration after 48 hrs using annexin V-propidium iodide staining by flow cytometry; type: functional, cell-based; summary of the method: as §3
[19] = test system: MCF7; experiment: Cytotoxicity against human MCF7 cells after 48 hrs by SRB assay; type: functional, cell-based; conditions: MCF7, 48 h; summary of the method: as §4
[20] = test system: SK-LU-1; experiment: Induction of apoptosis in human SK-LU-1 cells assessed as early apoptotic cells at 2 times IC50 concentration after 48 hrs using annexin V-propidium iodide staining by flow cytometry; type: functional, cell-based; summary of the method: as §3
[21] = test system: PC-3; experiment: Cytotoxicity against human PC3 cells after 48 hrs by SRB assay; type: functional, cell-based; conditions: PC-3, 48 h; summary of the method: as §4

SMILES: Cc1ccc(C(=O)c2ccc3nc(NC(=O)C(F)(F)F)cn3c2)cc1F
- Activity [1]: 63.5%
- Activity [2]: 16.2%
- inhibition of growth at 50 µM [3]: 81.5%
- Activity [4]: 60.6%
- inhibition of growth at 50 µM [5]: 65.5%
- Activity [6]: 18.1%
- Activity [7]: 14.5%
- inhibition of growth at 50 µM [8]: 57.3%
- inhibition of growth at 50 µM [9]: 52.2%
- inhibition of growth at 50 µM [10]: 37.9%
- inhibition of growth at 50 µM [11]: 30.7%
- Activity [12]: 39.5%
- Activity [13]: 22.6%

SMILES: Cn1cc(C(=O)c2ccc3nc(NC(=O)C(F)(F)F)cn3c2)c2ccccc21
- IC50 [14]: 54.6 µM
- Activity [1]: 70.6%
- Activity [2]: 14.7%
- inhibition of growth at 50 µM [3]: 69.2%
- Activity [4]: 47.5%
- inhibition of growth at 50 µM [5]: 78%
- Activity [6]: 20.2%
- IC50 [15]: 27.8 µM
- IC50 [16]: 65.1 µM
- Activity [7]: 6.3%
- IC50 [17]: 24.8 µM
- inhibition of growth at 50 µM [8]: 80.4%
- inhibition of growth at 50 µM [9]: 95.5%
- inhibition of growth at 50 µM [10]: 92.7%
- inhibition of growth at 50 µM [11]: 63.7%
- Activity [12]: 24.1%
- Activity [13]: 32.9%
- Activity [18]: Active
- IC50 [19]: 44.3 µM
- Activity [20]: Active

SMILES: Cn1cnc2c(NCc3ccccc3)nc(NCCO)nc21 [OLOMOUCINE]
- IC50 [14]: 89.3 µM
- IC50 [21]: 81 µM
- Activity [1]: 60.6%
- Activity [2]: 19.7%
- inhibition of growth at 50 µM [3]: 36.9%
- Activity [4]: 31.8%
- inhibition of growth at 50 µM [5]: 28.9%
- Activity [6]: 23.2%
- IC50 [15]: 81.5 µM
- IC50 [16]: 62.5 µM
- Activity [7]: 15%
- IC50 [17]: 68.1 µM
- inhibition of growth at 50 µM [8]: 37.6%
- inhibition of growth at 50 µM [9]: 19.8%
- inhibition of growth at 50 µM [10]: 32%
- inhibition of growth at 50 µM [11]: 22.7%
- Activity [13]: 44.2%
- IC50 [19]: 55.9 µM

SMILES: O=C(Nc1cn2cc(I)ccc2n1)C(F)(F)F
- inhibition of growth at 50 µM [3]: 25.6%
- inhibition of growth at 50 µM [5]: 56.3%
- inhibition of growth at 50 µM [8]: 36.7%
- inhibition of growth at 50 µM [9]: 33.1%
- inhibition of growth at 50 µM [10]: 20.8%
- inhibition of growth at 50 µM [11]: 50.9%

SMILES: O=C(c1ccc2nc(NC(=O)C(F)(F)F)cn2c1)c1ncc[nH]1
- IC50 [14]: 51.5 µM
- IC50 [21]: 52.3 µM
- inhibition of growth at 50 µM [3]: 97.5%
- inhibition of growth at 50 µM [5]: 47.8%
- IC50 [15]: 37.7 µM
- IC50 [16]: 56.8 µM
- IC50 [17]: 25.1 µM
- inhibition of growth at 50 µM [8]: 60.7%
- inhibition of growth at 50 µM [9]: 88.3%
- inhibition of growth at 50 µM [10]: 80.2%
- inhibition of growth at 50 µM [11]: 58.1%
- IC50 [19]: 42.4 µM

SMILES: Cc1ccc(F)c(C(=O)c2ccc3nc(NC(=O)C(F)(F)F)cn3c2)c1
- IC50 [14]: 10.9 µM
- IC50 [21]: 36.3 µM
- Activity [1]: 74%
- Activity [2]: 21.2%
- inhibition of growth at 50 µM [3]: 71.7%
- inhibition of growth at 50 µM [5]: 91.2%
- Activity [6]: 13.4%
- IC50 [15]: 51.9 µM
- IC50 [16]: 10.5 µM
- Activity [7]: 7.1%
- IC50 [17]: 11.2 µM
- inhibition of growth at 50 µM [8]: 66.3%
- inhibition of growth at 50 µM [9]: 92.6%
- inhibition of growth at 50 µM [10]: 61.5%
- inhibition of growth at 50 µM [11]: 59.2%
- Activity [12]: 20%
- Activity [13]: 10.4%
- Activity [18]: Active
- IC50 [19]: 10.7 µM
- Activity [20]: Active

SMILES: O=C(c1ccc(C(F)(F)F)c(F)c1)c1ccc2nc(NC(=O)C(F)(F)F)cn2c1
- IC50 [14]: 83.2 µM
- inhibition of growth at 50 µM [3]: 48.3%
- inhibition of growth at 50 µM [5]: 59.2%
- IC50 [15]: 84.2 µM
- IC50 [16]: 57.1 µM
- IC50 [17]: 57.1 µM
- inhibition of growth at 50 µM [8]: 56.5%
- inhibition of growth at 50 µM [9]: 50.1%
- inhibition of growth at 50 µM [10]: 38.4%
- inhibition of growth at 50 µM [11]: 32.6%
- IC50 [19]: 50.8 µM

SMILES: Cn1ccnc1C(=O)c1ccc2nc(NC(=O)C(F)(F)F)cn2c1
- inhibition of growth at 50 µM [3]: 29.2%
- growth inhibition (GI) [5]: inactive
- inhibition of growth at 50 µM [8]: 30.8%
- inhibition of growth at 50 µM [9]: 45.3%
- inhibition of growth at 50 µM [10]: 11.9%
- inhibition of growth at 50 µM [11]: 6.1%

SMILES: O=C(c1ccc2nc(NC(=O)C(F)(F)F)cn2c1)c1cc(C(F)(F)F)ccc1F
- inhibition of growth at 50 µM [3]: 70.5%
- inhibition of growth at 50 µM [5]: 91.7%
- inhibition of growth at 50 µM [8]: 65.1%
- inhibition of growth at 50 µM [9]: 88%
- inhibition of growth at 50 µM [10]: 59.3%
- inhibition of growth at 50 µM [11]: 61.5%

SMILES: O=C(c1ccc2nc(NC(=O)C(F)(F)F)cn2c1)c1ccc(C(F)(F)F)cc1F
- IC50 [14]: 56.6 µM
- IC50 [21]: 28 µM
- inhibition of growth at 50 µM [3]: 100%
- inhibition of growth at 50 µM [5]: 100%
- IC50 [15]: 52.3 µM
- IC50 [16]: 25 µM
- IC50 [17]: 35.1 µM
- inhibition of growth at 50 µM [8]: 97.2%
- inhibition of growth at 50 µM [9]: 90.2%
- inhibition of growth at 50 µM [10]: 80.1%
- inhibition of growth at 50 µM [11]: 92.6%
- IC50 [19]: 24.9 µM
